Broadly, the IC50 is the midpoint of a concentration-inhibition curve.

Activity calls are given as the source filed them. No cut-off for these calls is given here.

Our source for the IC50 and Activity values is ChEMBL document CHEMBL5370536, “Design, synthesis, and biological activity of dual monoamine oxidase A and heat shock protein 90 inhibitors, N-Methylpropargylamine-conjugated 4-isopropylresorcinol for glioblastoma” (Eur J Med Chem, 2023).

The target in assay [1] is T1, Amine oxidase [flavin-containing] A (Mus musculus, UniProt Q64133).
T1 sequence (Q64133 whole entry): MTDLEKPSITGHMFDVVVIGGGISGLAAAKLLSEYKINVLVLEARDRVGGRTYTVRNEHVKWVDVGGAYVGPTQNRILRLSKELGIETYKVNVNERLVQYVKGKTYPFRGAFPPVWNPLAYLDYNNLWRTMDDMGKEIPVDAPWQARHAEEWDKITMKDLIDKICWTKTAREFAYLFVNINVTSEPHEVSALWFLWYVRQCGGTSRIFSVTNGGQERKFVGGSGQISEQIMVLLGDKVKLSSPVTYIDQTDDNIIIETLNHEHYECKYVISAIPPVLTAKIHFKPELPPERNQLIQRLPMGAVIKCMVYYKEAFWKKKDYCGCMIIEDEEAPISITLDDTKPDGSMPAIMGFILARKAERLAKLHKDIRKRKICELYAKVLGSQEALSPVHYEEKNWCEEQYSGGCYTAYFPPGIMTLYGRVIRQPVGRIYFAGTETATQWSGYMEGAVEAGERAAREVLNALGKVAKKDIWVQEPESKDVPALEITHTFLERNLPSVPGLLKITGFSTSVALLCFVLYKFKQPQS
Briefly: Inhibition of MAO A in mouse GL26 cells preincubated for 20 mins followed by 14C-labeled 5-hydroxytryptamine addition and measured after 20 mins by scintillation counter analysis. The format is cell-based.

Assay [2] concerns U-251. Briefly: Downregulation of Akt phosphorylation expression at Ser 473 residues in human Temozolomide-resistant U-251 cells at 0.1 to 3 uM incubated for 24 hrs by Western blot analysis. As to conditions: dose 0.1-3 µM. The assay is classed as functional, cell-based. The essentials: (§1)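 GL26 and U251R cells were seeded at 3 × 10⁵ per well 24 h ahead, then treated in compound-containing medium for 24 h. Cells were washed twice in ice-cold PBS and lysed in RIPA buffer (150 mM NaCl, 1% Triton X-100, 0.5% deoxycholate, 0.1% SDS, 50 mM Tris pH 8.0) plus protease inhibitors. Lysate was cleared at 4°C, protein was quantified by BCA, and western blotting followed.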
(In general: A western blot detects proteins with antibodies after separation by electrophoresis.)

In assay [3] the test system is GL26. Briefly: Antitumor activity against mouse GL26 cells xenografted in C57BL/6J mouse model assessed as tumor growth inhibition at 10 mg/kg, ip administered daily for 14 days by caliper method. As to conditions: time 14.0 day.
Assay [4] relates to GL26. Briefly: Downregulation of IFN-gamma induced PD-L1 expression in mouse GL26 cells at 20 uM incubated for 24 hrs by flow cytometry analysis. The assay is classed as functional, cell-based. The essentials: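 GL26 cells were seeded at 3.6 × 10⁵ per well and exposed to compound, with or without 10 ng/mL IFN-γ, for 24 h. Cells were stained with goat anti-PD-L1 for 1 h, then FITC donkey anti-goat for 1 h. Surface FITC was read by flow cytometry, and MFI was normalized to the secondary-only control as an MFI ratio.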

The nature of assay [5]: Antiproliferative activity against mouse GL26 cells assessed as inhibition of cell growth measured after 48 hrs by MTT assay. As to conditions: GL26, 48 h. The assay is classed as functional, cell-based. The essentials:
(§2)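 Cells plated at 5×10³ per well 24 h before compound and grown in DMEM with 10% FBS at 37°C, 5% CO₂. After 48 h exposure, the medium was replaced with 0.5 mg/mL MTT for 3 h. Formazan was dissolved in DMSO and read at 570 nm.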
In general terms: Tetrazolium assays rely on reduction of a dye to a coloured formazan, in cell work by metabolically active cells.

Assay [6] relates to GL26. The assay can be described thus: Downregulation of Akt phosphorylation expression at Ser 473 residues in mouse GL26 cells at 0.1 to 3 uM incubated for 24 hrs by Western blot analysis. The assay is classed as functional, cell-based. As to conditions: dose 0.1-3 µM. The essentials: as §1
In assay [7] the test system is U-251. Briefly: Downregulation of Akt phosphorylation expression at Ser 473 residues in human Temozolomide-resistant U-251 cells incubated for 24 hrs by Western blot analysis. The assay is classed as functional, cell-based. As to conditions: dose 0.1-3 µM.
For assay [8], the system named is GL26. Briefly: Downregulation of Akt phosphorylation expression at Ser 473 residues in mouse GL26 cells incubated for 24 hrs by Western blot analysis. The conditions noted are these: dose 0.1-3 µM. The format is functional, cell-based.
Assay [9] has as its system GL26. Briefly: Downregulation of HER2 expression in mouse GL26 cells incubated for 24 hrs by Western blot analysis. The assay is classed as functional, cell-based. The conditions noted are these: dose 0.1-3 µM.
Assay [10] has as its system U-251. The assay can be described thus: Downregulation of HER2 expression in human Temozolomide-resistant U-251 cells incubated for 24 hrs by Western blot analysis. The format is functional, cell-based. The conditions noted are these: dose 0.1-3 µM.
The test system of assay [11] is U-251. The assay can be described thus: Antiproliferative activity against human Temozolomide-resistant U-251 cells assessed as inhibition of cell growth measured after 48 hrs by MTT assay. The assay is classed as functional, cell-based. As to conditions: U-251, 48 h. The essentials: as §2

`C#CCN(C)CCCOc1cc(N(C)C(=O)c2cc(C(C)C)c(O)cc2O)ccc1Cl` came in with an IC50 in [1] of over 10 µM.

In the case of `C#CCN(C)CCCOc1ccc(Cl)cc1Cl` [CLORGILINE], the result in the assay with U-251 [2], with GL26 [4] and in the assay with GL26 [6] was Active. In addition, the result with GL26 [3] was inactive. For the same compound, in [5], the IC50 is over 100 µM.

`C#CCN(C)CCCOc1cc(NC(=O)c2cc(C(C)C)c(O)cc2O)ccc1Cl` came in with an IC50 in [1] of 2.36 µM.

Regarding `CC(C)c1cc(-c2n[nH]c(=O)n2-c2ccc3c(ccn3C)c2)c(O)cc1O` [GANETESPIB], the Activity entry with U-251 [7], in the assay with GL26 [8], with GL26 [9] and in the assay on U-251 [10] was “Dose-Dependent Effect” in each case. Besides, the IC50 (in [1]; in the assay with U-251 [11]) was over 10 µM each time.

The compound `C#CCN(C)CCCOc1cc(N(CC)C(=O)c2cc(C(C)C)c(O)cc2O)ccc1Cl` came in with an IC50 in assay [1] of over 10 µM.

`C#CCN(C)CCCOc1cccc(N(CCC)C(=O)c2cc(C(C)C)c(O)cc2O)c1Cl` showed an IC50 in assay [1] of 0.88 µM.
